hERG rescue: hERG (human) protection from proarrhythmic block. Q12809. activation (rescue from dofetilide block), less the hit threshold, % at 10 µM. CHO-hERG, FluxOR thallium flux, dofetilide IC70 present. AID 1511. 310,000 tested, 0.51% active;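 active = activation above the mean of controls blocked by dofetilide plus 5 SD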;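 note: thallium influx through hERG after potassium depolarization seen as dye fluorescence rise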
KCNQ1 pot: potentiators or activators of human KCNQ1 potassium channel; P51787; CHO-K1 KCNQ1, thallium flux FluxOR fluorescence; active compounds read high; B-score at 10 µM; 310,000 tested, 0.35% active; AID 2648;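 active = fluorescence ratio B-score, a plate-corrected score, at least three library SD, with initial intensity B-score within 5 SD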
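Assay system: CHO-K1 cells stably expressing KCNQ1; Medium: assay buffer with matched DMSO; Also added: K+/Tl+ depolarizing stimulus; Dosing: single dose; Timing: dye 90 min, compound 20 min, room temperature; Measured by: kinetic FluxOR thallium fluorescence, 10-s 1-Hz baseline, 110-s post-stimulus read; Read-out: peak-minus-minimum fluorescence over initial fluorescence, negative-control normalized, B-scored.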
KCNK3 inh: human KCNK3 channel inhibition, primary screen | CHO-KCNK3 thallium flux, FluxOR fluorescence; active compounds read low | B-score at 10 µM | 340,000 tested, 0.84% active;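 active = B-score under library mean minus 4 SD, starting fluorescence ratio at most library mean plus 5 SD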;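 note: more negative B-score means stronger inhibition of thallium flux through KCNK3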
KCNK9 inh: inhibitors of human KCNK9 two-pore domain potassium channel; Q9NPC2; HEK293 KCNK9, FluxOR thallium flux fluorescence; active compounds read low; B-score at 10 µM; 310,000 tested, 1.2% active; AID 488922;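 active = ratio B-score over 3 SD below the library mean, with starting fluorescence within 5 SD of its mean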;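 note: negative B-score means less thallium flux so channel inhibition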
KCNQ1 block: blocks the human KCNQ1 potassium channel; P51787; CHO-K1 KCNQ1, FluxOR thallium flux fluorescence; active compounds read high; B-score at 10 µM; 310,000 tested, 1.3% active; AID 2642;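 active = compounds whose thallium flux B-score, printed positive for inhibition, exceeds three library SD while starting fluorescence stays within three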;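 note: channel opened by potassium depolarization with thallium stimulus after 20 min compound exposure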
Kir21 block: inhibitors of mouse Kir2.1 inward-rectifier potassium channel. P35561. HEK293-Kir2.1, FluxOR thallium flux fluorescence; active compounds read low. B-score at 10 µM. 310,000 tested, 0.85% active;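 active = fluorescence ratio B-score at or below minus 3 SD of library scores, with starting-brightness B-score within 2 SD, cut at about -4.2 in these data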;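 note: channel flux triggered by added potassium and thallium sulfate stimulus; B-score of peak minus minimum fluorescence over baseline after thallium stimulus; more negative B-score means stronger Kir2.1 block with less thallium influx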
Target sequence (P35561 whole entry, looked up): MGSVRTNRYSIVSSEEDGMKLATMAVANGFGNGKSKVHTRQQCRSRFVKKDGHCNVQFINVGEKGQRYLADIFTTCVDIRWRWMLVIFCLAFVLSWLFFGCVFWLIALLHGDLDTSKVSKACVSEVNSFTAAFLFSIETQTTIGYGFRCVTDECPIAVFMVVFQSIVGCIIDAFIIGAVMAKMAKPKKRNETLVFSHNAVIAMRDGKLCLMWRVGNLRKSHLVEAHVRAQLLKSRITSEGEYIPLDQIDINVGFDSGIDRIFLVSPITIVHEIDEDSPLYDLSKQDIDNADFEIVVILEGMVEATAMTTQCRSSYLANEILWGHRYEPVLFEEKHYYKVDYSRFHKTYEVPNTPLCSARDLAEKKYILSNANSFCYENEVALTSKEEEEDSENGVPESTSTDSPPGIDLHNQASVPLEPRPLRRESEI
KCNQ1 inh valid: confirmation of human KCNQ1 potassium channel inhibitors; shares compounds with KCNQ1 block; KCNQ1 cell line, FluxOR thallium flux fluorescence; inhibition, % at 10 µM; 1,600 tested, 93% active; AID 588353;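 active = primary screen active, with duplicate mean exceeding buffer control mean plus 3 SD of buffer wells, cut at about 28% in these data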;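 note: 0% = buffer control ratio and 100% = XE991 inhibitor control ratio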
CHO Tl flux: activity in parental CHO cells lacking KCNQ1; shares compounds with KCNQ1 block; parental CHO-K1, FluxOR thallium flux fluorescence ratio; active compounds read low; zero means no signal rise above baseline; fluorescence ratio (Tl flux) at 10 µM; 1,600 tested, 21% active;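 active = mean of duplicate thallium-flux fluorescence ratios in parental host cells more than 5 SD below the buffer control mean, cut at about 0.38 in these data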;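 note: ratio is peak minus minimum fluorescence divided by baseline fluorescence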
KCNQ1 ephys val: human KCNQ1 inhibition validated by electrophysiology; calls only at 10 µM; 490 tested, 20% active; KCNQ1-CHO cells, automated patch clamp current; AID 624120; shares compounds with KCNQ1 block;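 active = KCNQ1 current drop exceeding 3 SD of negative control wells, seen in both duplicate runs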;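 note: steady state current during a 2 s step from -80 to +40 mV; negative values mean current inhibition and positive values mean potentiation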
KCNQ2 spec: rat KCNQ2 inhibition in KCNQ1 inhibitor specificity screen | shares compounds with KCNQ1 block | KCNQ2 cells, FluxOR thallium flux fluorescence | inhibition, % at 10 µM | 1,600 tested, 71% active | AID 651746;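 active = mean percent inhibition of the KCNQ2 thallium signal more than 5 SD above the buffer-only control wells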;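 note: KCNQ2 expressed in CHO cells; 0% = buffer control wells and 100% = XE-991 inhibitor control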
KCNQ1-KCNE1 inh: KCNQ1 inhibitor that also blocks human KCNQ1/KCNE1 channel; shares compounds with KCNQ1 block; KCNQ1/KCNE1 cells, FluxOR thallium flux fluorescence; 1,600 tested, 77% active; inhibition, % at 10 µM;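 active = mean percent inhibition of duplicate wells above the buffer-only control mean plus 3 SD of those controls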;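 note: 0% = buffer only wells and 100% = XE-991 inhibitor control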
* = called active by the depositor; i = inactive; . = not tested or not shown; + = active, no number. The list is not random: actives were taken first. Their share in the collection is about 3.7%.

SMILES	hERG rescue	KCNQ1 pot	KCNK3 inh	KCNK9 inh	KCNQ1 block	Kir21 block	KCNQ1 inh valid	CHO Tl flux	KCNQ2 spec	KCNQ1-KCNE1 inh	others
Cc1cc(-n2c(C)cc(C(=O)COc3ccc(F)c(F)c3)c2C)no1	.	.	i	.	.	.	.	.	.	.
CC(C)Cn1c(N)c(C(=O)COC(=O)CC23CC4CC(CC(C4)C2)C3)c(=O)n(C)c1=O	-16.6	i	i	i	12*	0	143.5*	0.297*	124.0%*	186.0%*
O=C(Nc1ccccc1)C1C(c2ccccc2)C1(Cl)Cl (stereo not drawn)	-11.5	i	i	i	14*	0.16	102.0*	0.433	101.0%*	136.5%*	KCNQ1 ephys val=+
COc1ccc(C)cc1S(=O)(=O)NCc1cccs1	-4.2	i	i	i	i	-1.17	.	.	.	.
CCOc1ccc(NC(=O)Nc2nc(SCC)ns2)cc1	-3.4	i	i	i	10*	0.29	80.0*	0.509	i	35.5%*
COc1cccc(CN2CCC(C(=O)Nc3ccc(-c4cccc(C)c4)cc3)CC2)c1O	-38.4	i	i	i	i	-0.19	.	.	.	.
COc1ccc(NC(=O)c2sc3ncnc(N4CCN(c5ccccn5)CC4)c3c2C)cc1Cl	-19.0	i	i	i	8*	-0.19	80.0*	0.401	97.0%*	108.0%*
O=C(CCS(=O)(=O)c1ccccc1)Nc1nc2c(s1)COc1ccccc1-2	-21.7	i	i	i	6*	0.24	54.0*	0.514	59.3%*	53.5%*
Cc1ccc(NC(=O)C(c2ccc(Cl)cc2Cl)N2CCCC2)cc1 (stereo not drawn)	-9.3	i	i	-7.08*	8*	0.75	91.5*	0.383	i	152.5%*	KCNQ1 ephys val=+
Cc1cc(O)c(C(C)C)cc1NC(=O)c1ccccc1Cl	-10.8	i	i	i	i	-2.07	.	.	.	.
CCN(C[C@H]1N[C@@](CC)(C(=O)OC)[C@H]2C(=O)N(Cc3ccccc3)C(=O)[C@@H]12)C(=O)Nc1ccc(Cl)cc1	.	.	i	.	.	.	.	.	.	.
O=c1c2c3c(sc2nc(NCCO)n1CCc1ccccc1)CCCCC3	-13.6	i	i	i	6*	-0.02	67.0*	0.451	91.7%*	100.5%*
COc1ccc(-c2cc(-c3ccccc3)nc(Cl)n2)cc1OC	-5.5	i	i	i	8*	1.01	131.0*	0.45	128.0%*	166.0%*	KCNQ1 ephys val=i
Cc1ccc(NC(=O)COc2cccc(C)c2C)cc1S(=O)(=O)N1CCCCCC1	-14.2	i	i	i	6*	0.64	85.0*	0.427	119.3%*	134.5%*
N#CCC(=O)N/N=C/c1ccc(N2N=C(c3ccccc3)CC2c2ccccc2)cc1 (stereo not drawn)	-1.4	i	i	i	i	0.06	.	.	.	.
Cc1ccc(C)c(NC(=S)NCCSc2ccc(Cl)cc2)c1	-11.3	i	i	i	8*	-1.93	121.5*	0.428	90.0%*	121.5%*	KCNQ1 ephys val=i
c1ccc(Nc2nc(NCC3CCCO3)c3ccccc3n2)cc1 (stereo not drawn)	-25.6	i	-10.3*	i	12*	-15.3*	128.5*	0.402	116.3%*	150.0%*	KCNQ1 ephys val=+
COc1ccc(CNC(=O)CC2C[C@H](C(=O)N3CCOCC3)[C@@]3(C)c4[nH]c5ccccc5c4CCN3C2=O)cc1OC (stereo partly drawn)	.	.	i	.	.	.	.	.	.	.
O=S(=O)(c1ccc2[nH]c3c(c2c1)CCCC3)N1CCCCC1	-2.8	i	i	i	9*	-0.25	88.0*	0.451	75.0%*	110.0%*	KCNQ1 ephys val=+
O=C(NCCc1ccc(Cl)cc1)C1CCC(CNc2nc(=S)[nH]c3ccccc23)CC1 (stereo not drawn)	-13.4	i	i	i	i	-0.98	.	.	.	.
Cc1ccc(C(C(=O)NC2CCCC2)N(Cc2ccc3c(c2)OCO3)C(=O)c2snc(C(N)=O)c2N)cc1 (stereo not drawn)	-9.1	i	i	i	i	-0.02	.	.	.	.
C#CCOCCOCCOCCNc1nc(N2CCN(C(=O)[C@H](CCC(=O)O)n3cc([C@@H](N)CCCCN)nn3)CC2)nc(N2CCN(C(=O)[C@H](CCCCN)n3cc([C@@H](N)CC(N)=O)nn3)CC2)n1	.	.	i	.	.	.	.	.	.	.
COc1cc(Cl)c(C)cc1NC(=S)NN	-12.7	i	i	i	i	-0.19	.	.	.	.
O=C(c1cc(COc2cccc(C(F)(F)F)c2)on1)N1CCC(Oc2cccnc2)CC1	-15.7	i	i	i	8*	1.87	131.5*	0.446	96.3%*	85.0%*	KCNQ1 ephys val=i
CCC1(CC)NC(=O)N(CC(=O)NC(=O)NCc2ccccc2)C1=O	-8.6	i	i	i	i	-0.12	.	.	.	.
SMILES	hERG rescue	KCNQ1 pot	KCNK3 inh	KCNK9 inh	KCNQ1 block	Kir21 block	KCNQ1 inh valid	CHO Tl flux	KCNQ2 spec	KCNQ1-KCNE1 inh	others
CCCN1CCC(NC(=O)C2CCCCC2C(=O)O)CC1 (stereo not drawn)	-4.1	i	i	i	i	0.11	.	.	.	.
COc1ccc(C(C(=O)NCc2ccccc2)N(Cc2cccnc2)C(=O)c2snc(C(N)=O)c2N)cc1OC (stereo not drawn)	-21.5	i	i	i	i	1.92	.	.	.	.
CC(C)N(Cc1ccccc1)S(=O)(=O)c1ccc(F)cc1	-10.2	i	i	i	i	-2.34	.	.	.	.
CC(OC(=O)CCOc1ccccc1)C(=O)NC1CC1 (stereo not drawn)	-9.5	i	i	i	i	1.38	.	.	.	.
COC(=O)c1cccc(NC(=S)Nc2ccc(Cl)c(Cl)c2)c1	-21.6	i	i	i	8*	0.07	167.5*	0.501	i	i	KCNQ1 ephys val=i
CN(Cc1cccnc1)C(=O)c1cc(COc2ccc3c(c2)CCCC3)on1	-20.8	i	i	i	7*	-0.04	115.0*	0.438	81.0%*	45.5%*	KCNQ1 ephys val=i
Cc1ccccc1OCC(=O)Nc1ccccc1N1CCCCC1	-8.9	i	i	-8*	8*	-2.63	120.5*	0.459	95.3%*	170.0%*	KCNQ1 ephys val=i
CC(=O)N1C[C@H]2CON(C)[C@H]2C[C@H]1c1cccc(-c2ccccc2C)c1	.	.	i	.	.	.	.	.	.	.
COc1ccc(-c2csc(N(CCCN(C)C)C(=O)c3ccccc3C)n2)cc1	-6.0	i	i	i	i	-0.19	.	.	.	.
CCN1CCSc2ccc(C(=O)NCc3ccccc3C)cc21	-11.8	i	i	i	i	0.81	.	.	.	.
Cc1cccc(/C(N)=N/OC(=O)Cc2ccccc2)c1	-8.1	i	i	i	i	0.56	.	.	.	.

Screening data deposited in PubChem BioAssay by Johns Hopkins Ion Channel Center.
